Experiments:
[1] = molecular target: T1, Glycogen phosphorylase, liver form (Homo sapiens, UniProt P06737); experiment: Inhibition of human liver GPa using Glc-1-P as substrate incubated for 15 mins
T1 sequence (P06737 whole entry): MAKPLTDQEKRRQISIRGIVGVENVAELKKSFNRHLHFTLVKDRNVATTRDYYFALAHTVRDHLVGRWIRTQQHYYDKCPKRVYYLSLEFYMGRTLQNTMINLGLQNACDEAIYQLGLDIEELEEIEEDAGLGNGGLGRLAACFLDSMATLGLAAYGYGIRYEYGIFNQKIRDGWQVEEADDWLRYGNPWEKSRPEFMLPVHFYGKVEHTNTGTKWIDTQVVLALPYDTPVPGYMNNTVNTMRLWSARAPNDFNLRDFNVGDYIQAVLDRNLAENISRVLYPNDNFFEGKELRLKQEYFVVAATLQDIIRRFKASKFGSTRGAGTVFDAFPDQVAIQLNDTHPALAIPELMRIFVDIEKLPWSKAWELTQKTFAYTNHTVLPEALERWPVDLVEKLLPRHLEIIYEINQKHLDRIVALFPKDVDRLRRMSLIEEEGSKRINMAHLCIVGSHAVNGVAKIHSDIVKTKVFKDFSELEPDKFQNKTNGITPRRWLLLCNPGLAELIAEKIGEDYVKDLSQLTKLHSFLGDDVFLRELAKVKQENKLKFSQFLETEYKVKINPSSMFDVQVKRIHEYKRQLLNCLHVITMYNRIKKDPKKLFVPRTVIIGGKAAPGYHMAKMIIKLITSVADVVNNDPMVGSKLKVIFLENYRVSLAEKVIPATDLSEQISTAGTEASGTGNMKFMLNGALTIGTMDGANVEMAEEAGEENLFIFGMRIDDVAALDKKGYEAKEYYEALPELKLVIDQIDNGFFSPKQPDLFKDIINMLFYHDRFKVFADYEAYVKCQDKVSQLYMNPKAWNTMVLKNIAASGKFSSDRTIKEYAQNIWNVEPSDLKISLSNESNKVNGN

[2] = Inhibition of rabbit muscle GPa using Glc-1-P as substrate incubated for 15 mins; set-up: species or system Oryctolagus cuniculus
HepG2 [3] = experiment: Cytotoxicity against human HepG2 cells assessed as reduction in cell viability at >200 uM incubated for 24 hrs by MTT assay; type: cell-based; conditions: hepg2, 24 h
[4] = Cytotoxicity against human HepG2 cells assessed as reduction in cell viability at 200 and 300 uM incubated for 3 hrs by MTT assay; type: cell-based; conditions: read-out: INH
[5] = Inhibition of rabbit muscle GPb using alpha-D-glucose-1-phosphate as substrate by Lineweaver-Burk plot analysis; set-up: species or system Oryctolagus cuniculus
[6] = molecular target: T2, Glycogen phosphorylase, liver form (Homo sapiens) (UniProt P06737); experiment: Inhibition of GP in human HepG2 cells assessed as reduction in GP activity at 500 uM incubated for 3 hrs by Bradford reagent based assay relative to control; type: cell-based
T2 sequence (whole entry): T1 sequence (P06737 whole entry)
How it was run: (§1)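 HepG2 cells were seeded at 1.0×10^6 per 60 mm dish and attached for 16–18 h. Glycogen was loaded for 16–18 h with 10 nM dexamethasone, 25 mM glucose and 100 nM insulin. Cells were then exposed to inhibitor or vehicle for 3 h in 5 mM glucose plus 100 nM glucagon. Lysates were sonicated in Tris pH 7.5/Triton/PMSF and cleared at 12,000 g. GP activity (nmol/min/mg, Bradford protein) came from a linear fit of 5 time points.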

[7] = molecular target: T2, Glycogen phosphorylase, liver form (Homo sapiens); experiment: Inhibition of GP in human HepG2 cells assessed as reduction in GP activity at 335 uM incubated for 3 hrs by Bradford reagent based assay relative to control; type: cell-based; how it was run: as §1
HepG2 [8] = experiment: Cytotoxicity against human HepG2 cells assessed as reduction in cell viability at 100 uM measured after 3 and 24 hrs by MTT assay; type: cell-based; conditions: hepg2, 24 h
[9] = molecular target: T2, Glycogen phosphorylase, liver form (Homo sapiens); experiment: Inhibition of GP in human HepG2 cells assessed as reduction in GP activity at 100 uM incubated for 3 hrs by Bradford reagent based assay relative to control; type: cell-based; how it was run: as §1
[10] = Inhibition of rabbit muscle GPb using Glc-1-P as substrate incubated for 15 mins; set-up: species or system Oryctolagus cuniculus
How it was run: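 Recombinant or rabbit muscle GP assayed by an earlier method. Initial velocities were taken from pseudo-first-order rate constants via the first-order rate equation. Ki came from non-linear regression with explicit weighting of apparent Km against inhibitor concentration, using 4–5 inhibitor levels per compound spanning 1–300 μM.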

SMILES | Ki [1] [µM] | Ki [2] [µM] | Activity (HepG2 [3]) | cytotoxicity at 3 h [4] [%] | Ki [5] [µM] | inhibition [6] [%] | inhibition [7] [%] | Activity (HepG2 [8]) | inhibition [9] [%] | Ki [10] [µM]
OC[C@H]1O[C@@H](c2nc(-c3ccccc3)cs2)[C@H](O)[C@@H](O)[C@@H]1O | 180 | 157 |  |  |  |  |  |  |  | 
OC[C@H]1O[C@@H](c2nc(-c3ccccc3)n[nH]2)[C@H](O)[C@@H](O)[C@@H]1O |  | 1.74 |  |  |  |  |  |  |  | 
OC[C@H]1O[C@@H](c2csc(-c3ccc4ccccc4c3)n2)[C@H](O)[C@@H](O)[C@@H]1O | 43.6 | 28 | Toxic | < 10 | 26.2 | < 25 |  |  |  | 
OC[C@H]1O[C@@H](c2c[nH]c(-c3ccccc3)n2)[C@H](O)[C@@H](O)[C@@H]1O | 25.9 | 17.7 | Toxic |  | 68.6 | 60 | 50 |  |  | 
OC[C@H]1O[C@@H](c2c[nH]c(-c3ccc4ccccc4c3)n2)[C@H](O)[C@@H](O)[C@@H]1O | 3.2 | 1.6 |  |  | 4.58 |  |  | Non-Toxic | 60 | 
OC[C@H]1O[C@@H](n2nnc(-c3ccccc3)n2)[C@H](O)[C@@H](O)[C@@H]1O | 134 | 146 |  |  |  |  |  |  |  | 162
OC[C@H]1O[C@@H](c2nc(-c3ccc4ccccc4c3)cs2)[C@H](O)[C@@H](O)[C@@H]1O | 78 | 69.1 |  |  |  |  |  |  |  | 
OC[C@H]1O[C@@H](c2csc(-c3ccccc3)n2)[C@H](O)[C@@H](O)[C@@H]1O | 172 | 75.6 |  |  | 326 |  |  |  |  | 
